# Reference: ChEMBL document CHEMBL2177098, “Synthesis and evaluation of novel ¹⁸F labeled 2-pyridinylbenzoxazole and 2-pyridinylbenzothiazole derivatives as ligands for positron emission tomography (PET) imaging of β-amyloid plaques” (J Med Chem, 2012)
# Active and inactive are the calls of the source. The calls are words filed in the database; no cut-off is given here.
# Experiments:
# Mus musculus [1] = test: Binding affinity to amyloid beta plaques in transgenic C57BL6 mouse cortex expressing APP Swedish mutant/PSEN1 at 19.2 MBq, iv after 30 mins by thioflavinS-staining method; format: functional, organism-based; conditions: 19.2 M, tested as the 18F-labelled form
# Mus musculus [2] = species: Mus musculus; test: Binding affinity to amyloid beta plaques in transgenic C57BL6 mouse hippocampus expressing APP Swedish mutant/PSEN1 at 370 KBq/100 ul after 1 hr by thioflavinS-staining method; format: tissue-based; conditions: tested as the 18F-labelled form
# In short: (§1)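 Paraffin brain sections from 12-month-old Tg mice (C57BL6, APPswe/PSEN1) and age-matched controls, deparaffinized through xylene and graded ethanol, then PBS (0.2 M, pH 7.4) 30 min. Incubated with 18F tracer (370 KBq per 100 μL) 1 h at room temperature, washed in 40% EtOH, rinsed in water, then phosphor plate exposure 2 h. The same sections were afterwards stained with 0.125% thioflavin S in 10% EtOH for 3 min and washed in 40% EtOH.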
# Mus musculus [3] = species: Mus musculus; test: Binding affinity to amyloid beta plaques in transgenic C57BL6 mouse cortex expressing APP Swedish mutant/PSEN1 at 370 KBq/100 ul after 1 hr by autoradiographic analysis; conditions: tested as the 18F-labelled form; in short: as §1
# Mus musculus [4] = species: Mus musculus; test: Binding affinity to amyloid beta plaques in transgenic C57BL6 mouse cortex expressing APP Swedish mutant/PSEN1 at 370 KBq/100 ul after 1 hr by thioflavinS-staining method; conditions: tested as the 18F-labelled form; in short: as §1
# [5] = Displacement of [125I]-IMPY from amyloid beta (1 to 42) fibrils after 2 hrs by gamma-counting analysis
# In short: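 Competition binding with aggregated Aβ1-42 fibrils and [125I]IMPY (60000−100000 cpm/100 μL) in 0.05% BSA (1 mL total); inhibitors 10⁻⁴−10^−8.5 M in ethanol. Incubated 37 °C for 2 h, then GF/B vacuum filtration with PBS (0.02 M, pH 7.4) washes and γ counting. Three repeats; IC50 converted to Ki by Cheng−Prusoff.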
# Mus musculus [6] = species: Mus musculus; test: Binding affinity to amyloid beta plaques in transgenic C57BL6 mouse hippocampus expressing APP Swedish mutant/PSEN1 at 370 KBq/100 ul after 1 hr by autoradiographic analysis; format: tissue-based; conditions: tested as the 18F-labelled form; in short: as §1
# [7] = biological target: Amyloid-beta precursor protein (Homo sapiens) (UniProt P05067); test: Binding affinity to amyloid beta plaques in Alzheimer patient brain at 370 KBq/100 ul after 1 hr by autoradiographic analysis; conditions: tested as the 18F-labelled form
# Sequence of Amyloid-beta precursor protein (Homo sapiens) (P05067 whole entry): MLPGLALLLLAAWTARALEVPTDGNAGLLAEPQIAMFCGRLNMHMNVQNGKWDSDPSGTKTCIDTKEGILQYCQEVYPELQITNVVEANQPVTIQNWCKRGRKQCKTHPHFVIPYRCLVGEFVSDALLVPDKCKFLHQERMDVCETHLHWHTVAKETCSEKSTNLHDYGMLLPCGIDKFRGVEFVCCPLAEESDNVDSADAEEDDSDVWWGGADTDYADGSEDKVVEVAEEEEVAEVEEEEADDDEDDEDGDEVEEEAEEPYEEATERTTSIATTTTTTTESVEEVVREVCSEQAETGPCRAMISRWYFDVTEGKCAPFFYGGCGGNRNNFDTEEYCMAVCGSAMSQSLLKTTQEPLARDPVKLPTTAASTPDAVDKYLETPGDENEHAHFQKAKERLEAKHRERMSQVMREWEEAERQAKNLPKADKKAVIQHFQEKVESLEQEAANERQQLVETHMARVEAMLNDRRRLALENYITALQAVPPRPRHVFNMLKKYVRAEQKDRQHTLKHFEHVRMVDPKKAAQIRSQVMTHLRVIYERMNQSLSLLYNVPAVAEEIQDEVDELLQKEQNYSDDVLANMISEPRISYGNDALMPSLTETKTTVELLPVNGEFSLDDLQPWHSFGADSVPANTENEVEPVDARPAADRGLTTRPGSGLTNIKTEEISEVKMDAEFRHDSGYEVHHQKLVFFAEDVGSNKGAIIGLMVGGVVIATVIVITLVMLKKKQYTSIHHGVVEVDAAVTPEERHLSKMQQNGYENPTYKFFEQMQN
# Mus musculus [8] = test: Binding affinity to amyloid beta plaques in transgenic C57BL6 mouse cortex expressing APP Swedish mutant/PSEN1 at 19.2 MBq, iv after 30 mins by autoradiographic analysis; format: functional, organism-based; conditions: 19.2 M, tested as the 18F-labelled form
# In short: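 Ex vivo: Tg mouse (C57BL6, APPswe/PSEN1) given 19.2 MBq tracer in saline via tail vein; decapitated 30 min later. Brain frozen in liquid nitrogen, 20 μm sections cut and exposed to a phosphor plate for 5 h.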
structure (smiles),measurement,setting,value
CNc1ccc(-c2nc3cc(OCCF)ccc3o2)cn1,Activity,Mus musculus [1],Active
same,Activity,Mus musculus [2],Active
same,Activity,Mus musculus [3],Active
same,Activity,Mus musculus [4],Active
same,Ki,[5],8 nM
same,Activity,Mus musculus [6],Active
same,Activity,[7],Active
same,Activity,Mus musculus [8],Active
